Each block holds one compound with its values, some of them ahead of it. The source made the active and inactive calls. The calls are words filed in the database; no cut-off is given here.
Legend:
[1] = target: T1, Tyrosine-protein phosphatase non-receptor type 1 (Homo sapiens) (UniProt P18031); test: Inhibition of human recombinant GST-tagged PTP1B expressed in Escherichia coli TB1 cells using p-NPP as substrate at 40 uM
T1 sequence (whole entry): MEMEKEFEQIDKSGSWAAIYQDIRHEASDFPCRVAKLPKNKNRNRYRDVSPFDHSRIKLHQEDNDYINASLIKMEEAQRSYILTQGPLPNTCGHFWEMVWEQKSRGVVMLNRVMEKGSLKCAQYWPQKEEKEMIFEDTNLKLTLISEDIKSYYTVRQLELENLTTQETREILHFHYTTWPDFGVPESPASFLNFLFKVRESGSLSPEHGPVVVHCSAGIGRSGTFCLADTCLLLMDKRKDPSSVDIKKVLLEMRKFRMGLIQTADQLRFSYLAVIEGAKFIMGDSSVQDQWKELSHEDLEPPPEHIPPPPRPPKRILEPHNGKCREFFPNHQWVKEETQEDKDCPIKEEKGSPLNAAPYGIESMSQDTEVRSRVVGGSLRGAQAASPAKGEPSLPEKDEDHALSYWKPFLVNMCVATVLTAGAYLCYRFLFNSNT
In short: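 PTP-1B was cleaved from GST with thrombin and gel-filtered. Assay: 0.075 M β,β-dimethylglutarate buffer pH 7.0 with 1 mM EDTA and 1 mM DTT, 2.5 mM p-NPP, compound 40 μM final, DMSO control, 37 °C, 0.16 μg enzyme per 1 mL assay. Stopped with KOH; p-nitrophenol read at 400 nm. Residual activity is % of control, four assays, mean ± S.E.M.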

[2] = target: T1, Tyrosine-protein phosphatase non-receptor type 1 (Homo sapiens); test: Reversible inhibition of human recombinant GST-tagged PTP1B expressed in Escherichia coli TB1 cells using p-NPP as substrate at 100 uM after 1 hr at 37 degC
In short: (§1)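 The enzyme, cleaved from GST, was preincubated for 1 h at 4 °C or 37 °C with 100 μM compound or a DMSO control. It was then diluted 400-fold into assay solution, and residual activity was measured at 37 °C with 5 mM p-NPP final, read at 400 nm. Triplicates, mean ± S.E.M.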

[3] = target: T1, Tyrosine-protein phosphatase non-receptor type 1 (Homo sapiens); test: Slow binding inhibition of human recombinant GST-tagged PTP1B expressed in Escherichia coli TB1 cells using p-NPP as substrate
In short: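 p-Nitrophenol release from p-NPP by PTP-1B was followed over time at 400 nm at several inhibitor concentrations, at 37 °C, pH 7.0. Progress curves were examined for linearity, with and without 30 min enzyme–inhibitor preincubation before the assay.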

[4] = target: T2, Tyrosine-protein phosphatase non-receptor type 1 (Homo sapiens, UniProt P18031); test: Mixed-type inhibition of human recombinant GST-tagged PTP1B expressed in Escherichia coli TB1 cells using p-NPP as substrate by double reciprocal plot analysis
T2 sequence (P18031 whole entry): T1 sequence (whole entry)
In short: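 Thrombin-cleaved, gel-filtered PTP-1B in pH 7.0 β,β-dimethylglutarate/EDTA/DTT buffer at 37 °C. Initial p-NPP hydrolysis rates were measured at eight substrate concentrations (0.5–40 mM) with increasing inhibitor concentrations. p-Nitrophenol was read at 400 nm, and Km/Vmax changes were analysed by double reciprocal plots.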

[5] = target: T1, Tyrosine-protein phosphatase non-receptor type 1 (Homo sapiens); test: Reversible inhibition of human recombinant GST-tagged PTP1B expressed in Escherichia coli TB1 cells using p-NPP as substrate at 100 uM after 1 hr at 4 degC; in short: as §1
[6] = target: T2, Tyrosine-protein phosphatase non-receptor type 1; test: Inhibition of human recombinant GST-tagged PTP1B expressed in Escherichia coli TB1 cells using p-NPP as substrate
Rattus norvegicus [7] = test: Hypoglycemic activity in glucose fed normoglycemic Wistar rat assessed as decrease in rise of blood glucose at 100 mg/kg, po single dose measured up to 4 hrs post dose by oral glucose tolerance test; type: functional; parameters: scale not given: the % may be the effect or the level left
In short: (§2)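 Male Wistar rats (200–250 g), fasted 18 h, n = 5 per group. Test agents were given orally as suspensions at the listed doses, with vehicle controls. A 2 g/kg glucose load was given by the same route 10 min later. Tail-tip blood was sampled at 0, 0.5, 1, 2, 3 and 4 h. Glucose was read by the glucose oxidase glucometer method.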

Rattus norvegicus [8] = test: Hypoglycemic activity in normoglycemic Wistar rat at 100 mg/kg, po administered as single dose measured up to 5 hrs post dose; type: functional
In short: (§3)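 Male Wistar rats (200–250 g), n = 5 per group, given a single oral/intragastric dose suspended in 5% Tween 80. Vehicle controls received 5% Tween 80. Caudal-vein blood was taken at 0, 1, 3, 5 and 7 h and glucose read with a glucose oxidase glucometer. Results are % glycemia change versus 0 h, mean ± S.E.M., ANOVA p < 0.05.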

Rattus norvegicus [9] = test: Hypoglycemic activity in normoglycemic Wistar rat at 100 mg/kg, po administered as single dose measured up to 3 hrs post dose; type: functional; in short: as §3
Rattus norvegicus [10] = test: Hypoglycemic activity in glucose-fed normoglycemic Wistar rat assessed as decrease in rise of blood glucose at 4 mg/kg, po single dose measured up to 4 hrs post dose by oral glucose tolerance test; type: functional, organism-based; parameters: dose 4 mg/kg; in short: as §2
Rattus norvegicus [11] = test: Hypoglycemic activity in glucose-fed normoglycemic Wistar rat assessed as decrease in rise of blood glucose at 5 to 10 mg/kg, po single dose measured up to 4 hrs post dose by oral glucose tolerance test; type: functional, organism-based; in short: as §2
Rattus norvegicus [12] = test: Hypoglycemic activity in normoglycemic Wistar rat at 10 mg/kg, po administered as single dose measured up to 3 hrs post dose; type: functional, organism-based; parameters: dose 10 mg/kg; in short: as §3

SMILES: CCOC(=O)C(=O)Nc1nc2ccc([N+](=O)[O-])cc2s1
- inhibition [1]: inactive

SMILES: CCOC(=O)C(=O)Nc1nc2ccc(F)cc2s1
- inhibition [2]: Active
- inhibition [3]: inactive
- Ki [4]: 7.9 µM
- inhibition [5]: Active
- IC50 [6]: 8.7 µM

SMILES: CCOC(=O)C(=O)Nc1nc2ccccc2s1
- inhibition [1]: inactive

SMILES: CCOC(=O)C(=O)Nc1nc2ccc(S(C)(=O)=O)cc2s1
- inhibition [1]: inactive

SMILES: CCOC(=O)C(=O)Nc1nc2ccc(N)cc2s1
- inhibition [1]: inactive

SMILES: CCOc1cc(CC(=O)N[C@@H](CC(C)C)c2ccccc2N2CCCCC2)ccc1C(=O)O
- Activity (Rattus norvegicus [10]): Active

SMILES: COc1ccc(Cl)cc1C(=O)NCCc1ccc(S(=O)(=O)NC(=O)NC2CCCCC2)cc1
- Activity (Rattus norvegicus [11]): Active
- Activity (Rattus norvegicus [12]): Active

Further lines, with some results ahead:

- inhibition [1]: inactive
SMILES: CCOC(=O)C(=O)Nc1nc2ccc(OCC)cc2s1

- inhibition [2]: Active
- inhibition [3]: inactive
- Ki [4]: 6.2 µM
- inhibition [5]: Active
- IC50 [6]: 11 µM
SMILES: CCOC(=O)C(=O)Nc1nc2ccc(C)cc2s1
- Activity (Rattus norvegicus [7]): >20%
- Activity (Rattus norvegicus [8]): 26%

- inhibition [1]: inactive
SMILES: CCOC(=O)C(=O)Nc1nc2ccc(OC)cc2s1

- inhibition [2]: Active
- inhibition [3]: inactive
- Ki [4]: 7.9 µM
- inhibition [5]: Active
- IC50 [6]: 10.1 µM
SMILES: CCOC(=O)C(=O)Nc1nc2ccc(Cl)cc2s1
- Activity (Rattus norvegicus [9]): 30%
- Activity (Rattus norvegicus [7]): >20%
